Measurements taken from ChEMBL document CHEMBL1781939, “Triterpene and sterol derivatives from the roots of Breynia fruticosa” (J Nat Prod, 2011).

What was measured:
Assay type in all cases: functional, cell-based
HL-60 = test: Cytotoxicity against human HL60 cells after 48 hrs by MTT assay; settings: HL-60, 48 h
How it was run: (§1)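 Cells grown in DMEM with 10% FBS, 5% CO2, 37 °C. Adherent lines plated and left to attach 12 h before dosing; suspension HL-60 plated immediately before dosing; starting density 1 × 10^5 cells/mL. Treated with 0.064, 0.32, 1.6, 8 and 40 μM in triplicate for 48 h; cisplatin as positive control. Viability by MTT; IC50 by Reed–Muench method.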

SMMC-7721 = test: Cytotoxicity against human SMMC7721 cells after 48 hrs by MTT assay; settings: SMMC-7721, 48 h; how it was run: as §1
A549 = test: Cytotoxicity against human A549 cells after 48 hrs by MTT assay; settings: A549, 48 h; how it was run: as §1
MCF7 = test: Cytotoxicity against human MCF7 cells after 48 hrs by MTT assay; settings: MCF7, 48 h; how it was run: as §1
SW480 = test: Cytotoxicity against human SW480 cells after 48 hrs by MTT assay; settings: SW480, 48 h; how it was run: as §1

Compound | IC50 (HL-60) [µM] | IC50 (SMMC-7721) [µM] | IC50 (A549) [µM] | IC50 (MCF7) [µM] | IC50 (SW480) [µM]
C=C(C)[C@@H]1CC[C@]2(C(=O)O)CC[C@]34C(=O)O[C@]5(CC[C@@H]3[C@@H]12)[C@@]4(C)CC[C@]12O[C@]51[C@@H](C)CC2(C)C [BREYNCEANOTHANOLIC ACID] | 10.2 | 14.3 | 14.5 | 12.7 | 20
C=C(CC[C@@H](C(=O)S)[C@H]1CC[C@H]2C3=CC[C@H]4[C@H](C)[C@@H](O[C@@H]5O[C@@H](C)[C@H](O)[C@@H](O)[C@@H]5O)[C@H](OC(C)=O)C[C@]4(C)[C@H]3CC[C@]12C)C(C)C [FRUTICOSIDE F] | > 40 | > 40 | > 40 | > 40 | > 40
C=C(CC[C@@H](C(=O)O)[C@H]1CC[C@H]2C3=CC[C@H]4[C@H](C)[C@@H](O)[C@H](O)C[C@]4(C)[C@H]3CC[C@]12C)C(C)C [FRUTICOSIDE B] | > 40 | > 40 | > 40 | > 40 | > 40
C=C(C)[C@@H]1CC[C@]2(C(=O)O)CC[C@]3(C)[C@H](CC[C@@H]4[C@@]5(C)[C@H](C=O)[C@H](O)C(C)(C)[C@@H]5CC[C@]43C)[C@@H]12 [ZIZYBERANALIC ACID] | > 40 | > 40 | > 40 | > 40 | > 40
C/C=C(/CC[C@@H](C(=O)S)[C@H]1CC[C@H]2C3=CC[C@H]4[C@H](C)[C@@H](O[C@@H]5O[C@@H](C)[C@H](O)[C@@H](O)[C@@H]5O)CC[C@]4(C)[C@H]3CC[C@]12C)C(C)C [FRUTICOSIDE G] | > 40 | > 40 | > 40 | > 40 | > 40
C=C(CC[C@@H](C(=O)O)[C@H]1CC[C@H]2C3=CC[C@H]4[C@H](C)[C@@H](O[C@@H]5O[C@@H](C)[C@H](O)[C@@H](O)[C@@H]5O)[C@H](O)C[C@]4(C)[C@H]3CC[C@]12C)C(C)C [FRUTICOSIDE C] | > 40 | > 40 | > 40 | > 40 | > 40
C=C(CC[C@@H](C(=O)O)[C@H]1CC[C@H]2C3=CC[C@H]4[C@H](C)[C@@H](O[C@@H]5O[C@@H](C)[C@H](O)[C@@H](O)[C@H]5O)[C@H](OC(C)=O)C[C@]4(C)[C@H]3CC[C@]12C)C(C)C [FRUTICOSIDE E] | > 40 | > 40 | > 40 | > 40 | > 40
C=C(CC[C@@H](C(=O)O)[C@H]1CC[C@H]2C3=CC[C@H]4[C@H](C)[C@@H](O[C@@H]5O[C@@H](C)[C@H](O)[C@@H](O)[C@@H]5O)[C@H](OC(C)=O)C[C@]4(C)[C@H]3CC[C@]12C)C(C)C [FRUTICOSIDE D] | > 40 | > 40 | > 40 | > 40 | > 40
C=C(C)[C@@H]1CC[C@]2(C(=O)O)CC[C@]3(C)[C@H](CC[C@@H]4[C@@]5(C)[C@H](C(=O)O)[C@H](O)C(C)(C)[C@@H]5CC[C@]43C)[C@@H]12 [EPICEANOTHIC ACID] | > 40 | > 40 | > 40 | > 40 | > 40
C=C(CC[C@@H](CO)[C@H]1CC[C@H]2C3=CC[C@H]4[C@H](C)[C@@H](O)[C@H](O)C[C@]4(C)[C@H]3CC[C@]12C)C(C)C [FRUTICOSIDE A] | 3 | 18.5 | 15.7 | 15.4 | 18.4
